From PubChem BioAssay AID617 (SRMLSC, 2007)

Tested on: E. coli BW25113 ΔtolC growth inhibition, OD615
Assay: E. coli ΔtolC antibacterial growth inhibition – strain BW25113 ΔtolC::kan, dose response (AID 617);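 also: growth read after 20 h at 37 °C with compound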
Summary of the method: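 Test system: E. coli BW25113 ΔtolC::kan bacteria | Amount: 1:1000 diluted subculture inoculum | Medium: LB plus kanamycin | Timing: 20 h exposure at 37 °C | Signal: Absorbance at 615 nm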

SMILES | IC50 [µM]
CC(C)(C)C(=O)Cn1c(=N)n(Cc2ccccc2)c2ccccc21 | 17.2
CCOc1ccccc1-c1nn2c(Cc3ccccc3)nnc2s1 | 0.76
COc1ccc2nc(SCC(=O)N(C)C3CCCCC3)c(C#N)cc2c1 | 15.8
O=C(c1noc2c1CCc1ccccc1-2)N1CCc2ccccc2C1 | 6.67
CC(C)N(Cc1nc(-c2ccc(Cl)cc2)no1)C(=O)CCC1CCCC1 | 15.5
CCOC(=O)c1ccc(-n2[nH]c(-c3ccccc3)cc2=O)cc1 | 8.26
CCc1ccccc1N(CC)C(=O)CCc1nc(-c2ccc(C)cc2)no1 | 11.2
Cc1c(C(=O)N2CCc3ccccc3C2)sc2nc(-c3ccccc3)cn12 | 13.6
CCC(C(=O)N1CCN(c2cccc(Cl)c2)CC1)c1ccccc1 (stereo not given) | 14.2
c1coc(CN(Cc2cccs2)Cc2nnnn2C2CCCCC2)c1 | 19.6
COc1cccc(Cn2c(Oc3cccc(C)c3)nc3c2c(=O)n(C)c(=O)n3C)c1 | 14.3
O=C(NCC1CCCO1)c1sc(=S)n2c1[nH]c(=O)c1ccc(C(=O)N3CCCCC3)cc12 (stereo not given) | 16.4
CCCN(CCC)c1nc(NC2CCN(C(=O)OCC)CC2)nc(OC)n1 | 12.4
CN1/C(=C\C(=O)COc2ccc3c(c2)OCO3)C(C)(C)c2ccccc21 | 11.2
O=C(COc1cccc2ccccc12)N1CCN(c2ccccc2)CC1 | 22.6
Cc1ccccc1-c1nc(CS(=O)(=O)CC(=O)N2CCc3ccccc3C2)c(C)o1 | 31.7
COc1cc(Cc2cnc(N)nc2N)cc(OC)c1OC | 0.34
COCCn1nnnc1C(C(C)C)N(Cc1ccccc1)Cc1cc2cc(OC)ccc2[nH]c1=O (stereo not given) | 11
Cc1cccc2cc(C(c3nnnn3CC3CCCO3)N3CCc4ccccc4C3)c(=O)[nH]c12 (stereo not given) | 35.4
Cc1ccc(O)c(C(=O)CC(=O)c2cccc(F)c2)c1 | 11.6
CCCCNc1cc(C)nc(NCc2ccccc2)n1 | 7.8
Cc1cc(Cl)ccc1OCC(=O)Nc1ccccc1N1CCOCC1 | 8.64

SMILES | IC50 [µM]
CC1CC(N(C(=O)c2ccco2)c2ccccc2)c2ccccc2N1 (stereo not given) | 13.4
c1ccc(CSc2nnc(-c3cccs3)n2Cc2ccco2)cc1 | 13.2
C=CCn1c(NC(C)c2cc(Cl)ccc2O)nc2ccccc21 (stereo not given) | 6.8
Cc1cc(Cl)ccc1OC(C)C(=O)Nc1ccccc1N1CCOCC1 (stereo not given) | 8.59
CCC(Sc1nnnn1-c1ccccc1)C(=O)Nc1nc2ccccc2s1 (stereo not given) | 5.44
Cc1ccc(C2CC(c3cccc(Br)c3)Nc3nnnn32)cc1 (stereo not given) | 13
Cn1cccc1C(=O)Nc1nc(-c2ccccn2)cs1 | 2.42
CC(=O)c1sc(NC(=O)C2(F)C(F)(F)C(F)(F)C(F)(F)C(F)(F)C2(F)F)nc1C | 0.92
CCOC(=O)C1CCN(C(=O)c2oc3ccc(S(=O)(=O)N4CCCCCC4)cc3c2C)CC1 | 21.6
COC(=O)c1ccc(CSc2nc3ccccc3o2)cc1 | 20.2
CC1=C(C#N)c2nc(N)c(C#N)c(C)c2/C1=C\c1ccccc1 | 3.05
CC(=O)c1c(C)n([O-])c2ccccc2[n+]1=O | 3.89
CCOC(=O)c1cc(C)n(S(=O)(=O)c2ccc(C)cc2)c1C | 12.4
CCOc1cccc(NC(=O)C2CC(=O)N(C)C(=Nc3cccc(F)c3)S2)c1 (stereo not given) | 15.1
CCSc1nnc(NC(=O)c2ccccn2)s1 | 4.66
Cc1ccc(-c2noc(CCC(=O)N3CCCc4ccccc43)n2)cc1 | 12.8
Cc1ccccc1OCCCN1C(=O)C(=O)c2cccc(C)c21 | 103
O=c1[nH]c(NCCCO)nc2c1C1(CCCC1)Cc1ccccc1-2 | 8.77
CN(Cc1ccccc1)c1ncnc2c1cnn2-c1ccccc1 | 12.7
OC(c1cccc(OCc2ccccc2)c1)c1nnc(-c2ccccc2)o1 (stereo not given) | 72.1
N#CC1=C(N)SC(N)=C(C#N)C1CCC1CCCCC1 | 3.65
CCOC(=O)C1CN(c2cc3c(cc2F)c(=O)c(C(=O)O)cn3CC)OC1C(=O)OCC (stereo not given) | 0.81

SMILES | IC50 [µM]
O=C(c1ccc(COc2ccc3c(c2)CCC3)o1)N1CCN(c2ccccc2)CC1 | 10.7
CO[C@@]1(NC(=O)Cc2cccs2)C(=O)N2C(C(=O)O)=C(COC(N)=O)CS[C@@H]21 | 2
Cc1ccc(N(CC(=O)Nc2cccc(C)c2)S(=O)(=O)c2cccc3nonc23)cc1 | 37
O=C(COc1ccccc1)Nc1ccccc1N1CCCCC1 | 25.6
CCn1cc(C(=O)OCC(=O)OC2CC(C)CCC2C(C)C)c(=O)c2ccc(C)nc21 (stereo not given) | 7.52
Cc1cc(N2CCN(c3ccccc3)CC2)nc(-c2ccccc2)n1 | 14.3
Cc1ccc(C)c(N2CCN(C(=O)c3ccc(NS(=O)(=O)c4c(C)noc4C)cc3)CC2)c1 | 13.6
CS(=O)(=O)N1CCc2cc(-c3csc(NC(=O)Cc4cccs4)n3)ccc21 | 21.7
COc1ccc(CNc2nc3c(c(=O)n(Cc4ccc(F)cc4)c(=O)n3C)n2C)cc1 | 22.5
Nc1nc(CN2CCN(c3cccc(Cl)c3)CC2)nc(N2CCCc3ccccc32)n1 | 4.27
CCOC(=O)N1CCc2c(sc(NC(=O)c3ccc(Cl)s3)c2C(N)=O)C1 | 5.13
Cn1c(=O)n(CCCOc2ccc(Cl)cc2)c2ccccc21 | 15.7
CCOc1ccccc1N1CCN(Cc2ccc(Br)s2)CC1 | 26.6
CN(c1ccccc1C(=O)Nc1ccc(S(=O)(=O)N2CCCCC2)cc1)S(C)(=O)=O | 7.39
CCCOC(=O)c1ccc(Oc2c(-c3ccc(O)cc3O)n[nH]c2C)cc1 | 3.26
CCC1(C)Cc2ccccc2-c2nc3n(c(=O)c21)CCCCC3 (stereo not given) | 15.8
O=C(c1ccc2c(=O)n(C3CCCC3)c(=S)[nH]c2c1)N1CCN(C2CCCCC2)CC1 | 15
CCn1c(SC)nnc1-c1sc2cc(Cl)ccc2c1Cl | 11.6
Cc1ccc(SC/C(O)=C(\C#N)c2nc3ccccc3s2)cc1 | 1.03
CCN(CC)c1nc(N)c2c(N)nc3c(c2c1C#N)CC(c1ccccc1)O3 (stereo not given) | 6.58
CC1CCCCN1C(=O)CSc1nc(C2CC2)nc2c1cnn2-c1ccccc1 (stereo not given) | 12.3
COC(=O)c1[nH]c2ccc(C)cc2c1NS(=O)(=O)c1ccc(F)cc1 | 6.58

SMILES | IC50 [µM]
O=C(Cc1ccccc1)Nc1ccccc1N1CCN(c2ccccc2)CC1 | 64.5
CC(C)c1ccc(-c2nnn(Cc3nc4ccccc4s3)n2)cc1 | 22.8
O=C(NCc1ccco1)c1cc2sccc2n1Cc1ccccc1 | 14.4
O=C(Nc1cccc(C(F)(F)F)c1)N1CCC(c2nc(-c3ccc(F)cc3)no2)CC1 | 3.75
CSCSC1=C(C#N)C(c2ccc(Cl)cc2)C(C(C)=O)=C(C)N1 (stereo not given) | 9.12
CCOC(=O)C1C(=O)C=C(c2ccc(OC)cc2)CC1c1ccco1 (stereo not given) | 11.6
Cc1ccc(C)c(SCC(=O)Nc2nnc(-c3ccccc3)o2)c1 | 4.69
CCn1nc(-c2cccs2)nc2c(=O)n(C)c(=O)nc1-2 | 1.92
O=S(=O)(NCCSc1ccc(Cl)cc1)c1ccc2c(c1)OCCO2 | 8.89
O=C(c1ccco1)N1CCN(c2ncnc3c2[nH]c2ccc(Br)cc23)CC1 | 44.5
CCOC(=O)Cc1c(C)nc2c(-c3cccc(Br)c3)c[nH]n2c1=O | 0.17
O=C(Nc1nnc(-c2cccs2)o1)c1cccc(Oc2ccccc2)c1 | 0.17
Cc1ccc(C)c(C(=O)CSc2n[nH]c(-c3ccncc3)n2)c1 | 2
CCOC(=O)c1nnn(-c2nonc2-n2cccc2)c1CN1CCC(C)CC1 | 23.4
COCCCN1C(=O)c2[nH]nc(-c3ccccc3O)c2C1c1ccc(Cl)cc1 (stereo not given) | 5.96
O=C(Nc1cccc(S(=O)(=O)c2cccc(NC(=O)C3CC3)c2)c1)C1CC1 | 5.25
COc1ccc(-c2nc3oc4cc(OC)ccc4c(=O)c3c(=O)n2Cc2ccco2)cc1 | 2.33
Cc1ccc(Nc2nc(N)nc(CN3CCN(c4ccccc4)CC3)n2)cc1Cl | 5.97
CC(C)(C)c1ccc(C(=O)CCCSC2=C(C#N)C(c3ccco3)C3=C(CCCC3=O)N2)cc1 (stereo not given) | 1.77
COCc1nnc(NC(=O)c2ccc(S(=O)(=O)N3CCCCCC3)cc2)o1 | 7.62
COc1ccc(CCN2C(=O)c3[nH]nc(-c4ccccc4O)c3C2c2ccc(C)cc2)cc1OC (stereo not given) | 13.8
N#Cc1ccc(CSc2nnc(-c3cccs3)n2-c2ccccc2)cc1 | 15.6

SMILES | IC50 [µM]
Cc1cc(NS(=O)(=O)c2ccc(NC(=O)COc3ccccc3C(C)C)cc2)no1 | 16.5
Cc1ccc(-n2c(=O)[nH]cc(C(=O)Nc3ccc4c(c3)OCCO4)c2=O)cc1C | 26.9
COc1ccccc1-n1c(=O)oc2ccc(Cl)cc2c1=O | 1.49
CC1Oc2ccccc2N(Cc2ccccc2Cl)C1=O (stereo not given) | 27.9
COc1ccc(-c2cc(C(=O)N3CCCc4ccccc43)no2)cc1 | 20.5
Cc1ccc(S(=O)(=O)c2nc(Nc3nccs3)sc2Cl)cc1 | 2.48
O=C(Nc1ccc(Cl)c(C(F)(F)F)c1)c1ccco1 | 7.46
CC(=O)c1ccccc1OCC(O)CN1CCN(C(c2ccccc2)c2ccccc2)CC1 (stereo not given) | 14.1
O=C(N1CCN(c2ccccn2)CC1)N1c2ccccc2Sc2ccccc21 | 19.4
N#CCSc1n[nH]c2nc3c(c(=O)n12)C1(CCCC1)Cc1ccccc1-3 | 4.21
CCCCN(C)S(=O)(=O)c1ccc(C(=O)Nc2nnc(CSC)o2)cc1 | 0.86
CCCCn1nc(NC(=O)c2cccs2)c2cc3ccccc3nc21 | 8.28
O=C(COc1ccc2ccccc2c1Br)N1CCN(c2ccccn2)CC1 | 10.5
CCn1nc(-c2ccccc2)nc2c(=O)n(C)c(=O)nc1-2 | 2.8
CCn1cc(C(=O)NCc2ccc3c(c2)OCO3)c(=O)c2cc(F)c(N3CCN(C)CC3)cc21 | 2.8
CC1Cc2ccccc2N1C(=O)Cn1c(=O)oc2cc(S(=O)(=O)NC3CCCC3)ccc21 (stereo not given) | 4.39
CCn1c(Cn2nnc(-c3ccccc3)n2)nnc1SCc1ccc(Cl)c(Cl)c1 | 7.77
Cc1oc2c(CN3CCCC3)c(O)ccc2c(=O)c1-c1ccc(Br)cc1 | 25.5
CSc1ncc(Cl)c(C(=O)C(C#N)c2nc3c(C)cc(C)cc3c(=O)[nH]2)n1 (stereo not given) | 3.28
O=C(c1ccccc1CCc1ccccc1)N1CCN(c2ccccn2)CC1 | 8.38
COc1cccc(C2/C(=C(/O)c3ccc(C)cc3)C(=O)C(=O)N2Cc2ccco2)c1 (stereo not given) | 4.54
O=S(=O)(Nc1ccc(S(=O)(=O)N2CCCCC2)cc1)c1ccc(Br)s1 | 4.39
